The record followed here is PubChem BioAssay AID624082 (The Scripps Research Institute Molecular Screening Center, 2012).

Calls of active or inactive are those of the source.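 The calls were made as follows: active = MIC showing a fourfold drop that lands at or below 10 µM; inactive = fourfold-lowered MIC still above 10 µM.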 Where only a bound is given, the exact number is not on record here.

Assay [1] can be described thus: imipenem potentiation against NDM-1 K. pneumoniae, late-stage follow-up, VIM-2 MBL inhibitor project, BAA-2146, NDM-1 transformed, nonselective, MIC fold reduction (AID 624082). To be noted: K. pneumoniae BAA-2146 NDM-1, imipenem synergy, growth MIC; measured here: max imipenem fold potentiation; stronger effect = higher value. In a few lines:
(§1)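 Assay system – log-phase bacterial culture in a checkerboard broth microdilution · Buffer or medium – Mueller-Hinton broth, cation-adjusted (CAMHB) · Reagent – imipenem, two-fold titration series · Dosing – test compound two-fold serial titration, crossed with imipenem titration · Times – aerobic incubation of inoculated wells, at least 18 h, 37 °C · Read-out – MIC per CLSI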

For assay [2], the system named is K. pneumoniae BAA-2146 NDM-1, imipenem synergy, growth MIC. Described as above. The essentials:
as §1

On to `O=C(CN1C(=O)/C(=C/c2c(Cl)ccc(Cl)c2Cl)SC1=S)NN1CCNCC1`, for which the fold potentiation in assay [1] turned out to be 2. Besides, the MIC – broadly, the lowest concentration found to suppress growth – in assay [2] is > 50 µM (inactive).

For `O=C(CN1C(=O)/C(=C/c2c(Cl)cccc2Cl)SC1=S)NN1CCN(Cc2ccccc2)CC1`, the MIC in assay [2] was > 50 µM (inactive). For the compound `O=C(CN1C(=O)/C(=C/c2c(Cl)cccc2Cl)SC1=S)NN1CCN(C(=O)c2ccccc2)CC1`, the MIC in assay [2] was > 50 µM (inactive). With `O=C(CN1C(=O)/C(=C/c2c(Cl)ccc(Cl)c2Cl)SC1=S)NCc1ccccn1`, in assay [2], the MIC is > 50 µM (inactive). On to `CN1CCN(NC(=O)CN2C(=O)/C(=C/c3c(Cl)ccc(C(F)(F)F)c3Cl)SC2=S)CC1`, for which the fold potentiation in assay [1] amounted to 2. The MIC in assay [2] was > 50 µM (inactive). `O=C(CN1C(=O)/C(=C/c2c(Cl)ccc(Cl)c2Cl)SC1=S)NN1CCCCC1`: the MIC in assay [2] is > 50 µM (inactive). Regarding `CC(C)N1CCN(NC(=O)CN2C(=O)/C(=C/c3c(Cl)cccc3Cl)SC2=S)CC1`, the MIC in assay [2] is > 50 µM (inactive). Take `CC(C)(C)OC(=O)N1CCN(NC(=O)CN2C(=O)/C(=C/c3c(Cl)ccc(Cl)c3Cl)SC2=S)CC1`: the MIC in assay [2] is > 50 µM (inactive). Turning to `CN1CCN(NC(=O)CN2C(=O)/C(=C/c3c(Cl)ccc(Cl)c3Cl)SC2=S)CC1`, the fold potentiation in assay [1] worked out at 2. In addition, the MIC in assay [2] is > 50 µM (inactive).

Take `CN1CCN(C(=O)CN2C(=O)/C(=C/c3c(Cl)ccc(Cl)c3Cl)SC2=S)CC1`: the MIC in assay [2] was > 50 µM (inactive). For `CC(=O)N1CCN(NC(=O)CN2C(=O)/C(=C/c3c(Cl)cccc3Cl)SC2=S)CC1`, in assay [2], the MIC was > 50 µM (inactive). With `CN1CCN(NC(=O)CN2C(=O)/C(=C/c3c(F)cccc3C(F)(F)F)SC2=S)CC1`, the fold potentiation in assay [1] was found to be 2. The MIC in assay [2] was > 50 µM (inactive).

Turning to `CN1CCN(NC(=O)CN2C(=O)/C(=C/c3c(Cl)cccc3Cl)SC2=S)CC1`, the fold potentiation in assay [1] was 2. The MIC in assay [2] is > 100 µM (inactive). As for `CN1CCN(NC(=O)CN2C(=O)/C(=C/c3c(F)cccc3Cl)SC2=S)CC1`, in assay [1], the fold potentiation worked out at 2. The MIC in assay [2] is > 50 µM (inactive). As for `O=C(O)CN1C(=O)/C(=C/c2c(Cl)cccc2Cl)SC1=S`, the MIC in assay [2] is > 100 µM (inactive). Regarding `O=C(CN1C(=O)/C(=C/c2c(Cl)cccc2Cl)SC1=S)NCc1ccccn1`, in assay [2], the MIC is > 100 µM (inactive). Take `CC(C)(C)OC(=O)N1CCN(NC(=O)CN2C(=O)/C(=C/c3c(Cl)cccc3Cl)SC2=S)CC1`: the MIC in assay [2] was > 100 µM (inactive). As for `CCN(CC)OC(=O)CN1C(=O)/C(=C/c2c(Cl)cccc2Cl)SC1=S`, the MIC in assay [2] is > 100 µM (inactive). For the compound `CN1CCN(NC(=O)CN2C(=O)/C(=C/c3c(C(F)(F)F)ccc(Cl)c3Cl)SC2=S)CC1`, in assay [1], the fold potentiation is 2. Further, in assay [2], the MIC is > 50 µM (inactive). In the case of `O=C(O)CN1C(=O)/C(=C/c2c(F)cccc2C(F)(F)F)SC1=S`, in assay [2], the MIC was > 50 µM (inactive).

On to `O=C(CN1C(=O)/C(=C/c2c(Cl)cccc2Cl)SC1=S)NN1CCNCC1`, for which, in assay [2], the MIC is > 50 µM (inactive).
